Laboratory results as given in ChEMBL document CHEMBL1139887, “Glycosides from the stem bark of Fraxinus sieboldiana” (J Nat Prod, 2007).

What was measured:
Liver microsomes = assay: Antioxidant activity in rat liver microsomes assessed as inhibition of ferrous-cystine-induced lipid peroxidation after 15 mins; type: functional, Microsome
Outline: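 Microsomes from rat liver suspended in 100 mM Tris-HCl pH 7.4. Then 50 µM FeSO4 added and a further 15 min at 37 °C. Stopped with 20% TCA and spun. Supernatant heated with 0.67% TBA 10 min, read at 532 nm. Tested over several concentrations.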

HCT-8 = assay: Cytotoxicity against human HCT8 cells; type: cell-based
A2780 = assay: Cytotoxicity against human A2780 cells; type: cell-based
[1] = system: Peritoneal macrophage cell; assay: Inhibition of LPS-induced TNFalpha secretion in C57BL/6J mouse peritoneal macrophages at 10 uM after 24 hrs; type: functional
Outline: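 Macrophages from male C57BL6J mice, harvested 4 days after i.p. thioglycollate. Cells adhered 2 h, then 24 h at 37 °C with compound (10^-5 M final), LPS 1 µg/mL and 5% FCS. Supernatant put on L929 cells with actinomycin D 0.5 µg/mL for 20 h, then MTT 4 h, A570. Triplicate wells. Inhibition = (L−S)/(L−B)×100. Indomethacin reference.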

[2] = Cytotoxicity against human Bel7402 cells; type: cell-based; settings: Bel-7402
[3] = Cytotoxicity against human BGC823 cells; type: cell-based; settings: BGC-823
A549 = assay: Cytotoxicity against human A549 cells; type: cell-based
[4] = system: Peritoneal macrophage cell; assay: Inhibition of LPS-induced TNFalpha secretion in C57BL/6J mouse peritoneal macrophages after 24 hrs; type: functional, cell-based

**Q.** Which IC50 (Liver microsomes) does the source give for `COc1cc([C@H](O)[C@@H](O)CO)cc(OC)c1O[C@@H]1O[C@H](CO)[C@@H](O)[C@H](O)[C@H]1O` here?
**A.** > 10 µM

**Q.** And the IC50 (HCT-8)?
**A.** > 5 µM

**Q.** What about the IC50 (A2780) of the same molecule?
**A.** > 5 µM

**Q.** What about the inhibition at 10 µM [1] of the same molecule?
**A.** 28.2%

**Q.** And the IC50 [2]?
**A.** > 5 µM

**Q.** What about the IC50 [3] of the same molecule?
**A.** > 5 µM

**Q.** What about the IC50 (A549) of the same molecule?
**A.** > 5 µM

**Q.** Which IC50 (Liver microsomes) does the source give for `CC1=C[C@@H](C2=C(C)CC[C@H](O[C@@H]3O[C@H](CO)[C@@H](O)[C@H](O)[C@H]3O)C2(C)C)[C@@H](/C=C(/C)C(=O)O)OC1` [FRAXINUACIDOSIDE] here?
**A.** > 10 µM

**Q.** What about the IC50 (HCT-8) of the same molecule?
**A.** > 5 µM

**Q.** And the IC50 (A2780)?
**A.** > 5 µM

**Q.** What about the IC50 [2] of the same molecule?
**A.** > 5 µM

**Q.** What about the IC50 [3] of the same molecule?
**A.** > 5 µM

**Q.** What about the IC50 (A549) of the same molecule?
**A.** > 5 µM

**Q.** What does the source list for `COc1cc([C@@H](O)[C@@H](O)CO)cc(OC)c1O[C@@H]1O[C@H](CO)[C@@H](O)[C@H](O)[C@H]1O`?
**A.** IC50 (Liver microsomes): > 10 µM; IC50 (HCT-8): > 5 µM; IC50 (A2780): > 5 µM; inhibition at 10 µM [1]: 26.6%; IC50 [2]: > 5 µM; IC50 [3]: > 5 µM; IC50 (A549): > 5 µM

**Q.** For `COc1cc(C(=O)OC[C@H]2O[C@@H](Oc3cc4ccc(=O)oc4cc3O)[C@H](O)[C@@H](O)[C@@H]2O)ccc1O[C@@H]1O[C@H](CO)[C@@H](O)[C@H](O)[C@H]1O`, which IC50 (Liver microsomes) is on record?
**A.** > 10 µM

**Q.** What about the IC50 (HCT-8) of the same molecule?
**A.** > 5 µM

**Q.** And the IC50 (A2780)?
**A.** > 5 µM

**Q.** What about the inhibition at 10 µM [1] of the same molecule?
**A.** 30.8%

**Q.** And the IC50 [2]?
**A.** > 5 µM

**Q.** And the IC50 [3]?
**A.** > 5 µM

**Q.** What about the IC50 (A549) of the same molecule?
**A.** > 5 µM

**Q.** Which results are given for `COc1cc(O[C@@H]2O[C@H](CO)[C@@H](O)[C@H](O)[C@H]2O)ccc1O[C@@H]1O[C@H](CO)[C@@H](O)[C@H](O)[C@H]1O`?
**A.** IC50 (Liver microsomes): > 10 µM; IC50 (HCT-8): > 5 µM; IC50 (A2780): > 5 µM; inhibition at 10 µM [1]: 16.3%; IC50 [2]: > 5 µM; IC50 [3]: > 5 µM; IC50 (A549): > 5 µM

**Q.** For `COc1cc([C@@H](O)[C@H](O)CO)cc(OC)c1O[C@@H]1O[C@H](CO)[C@@H](O)[C@H](O)[C@H]1O`, which IC50 (Liver microsomes) is on record?
**A.** > 10 µM

**Q.** What about the IC50 (HCT-8) of the same molecule?
**A.** > 5 µM

**Q.** And the IC50 (A2780)?
**A.** > 5 µM

**Q.** What about the inhibition at 10 µM [1] of the same molecule?
**A.** 27.5%

**Q.** What about the IC50 [2] of the same molecule?
**A.** > 5 µM

**Q.** What about the IC50 [3] of the same molecule?
**A.** > 5 µM

**Q.** What about the IC50 (A549) of the same molecule?
**A.** > 5 µM

**Q.** Which IC50 (Liver microsomes) does the source give for `COc1cc(CCO[C@@H]2O[C@H](CO[C@@H]3OC[C@](O)(CO)[C@H]3O)[C@@H](O)[C@H](O)[C@H]2O)ccc1O` here?
**A.** > 10 µM

**Q.** What about the IC50 (HCT-8) of the same molecule?
**A.** > 5 µM

**Q.** And the IC50 (A2780)?
**A.** > 5 µM

**Q.** What about the inhibition at 10 µM [1] of the same molecule?
**A.** 44.3%

**Q.** And the IC50 [4]?
**A.** 1.6 µM

**Q.** What about the IC50 [2] of the same molecule?
**A.** > 5 µM

**Q.** And the IC50 [3]?
**A.** > 5 µM

**Q.** And the IC50 (A549)?
**A.** > 5 µM

**Q.** For `OC[C@@]1(O)CO[C@@H](OC[C@H]2O[C@@H](OCCc3ccc(O)c(O)c3)[C@H](O)[C@@H](O)[C@@H]2O)[C@@H]1O`, which IC50 (Liver microsomes) is on record?
**A.** 0.9 µM

**Q.** And the IC50 (HCT-8)?
**A.** > 5 µM

**Q.** And the IC50 (A2780)?
**A.** > 5 µM

**Q.** And the inhibition at 10 µM [1]?
**A.** 28.8%

**Q.** And the IC50 [2]?
**A.** > 5 µM

**Q.** And the IC50 [3]?
**A.** > 5 µM

**Q.** And the IC50 (A549)?
**A.** > 5 µM

**Q.** With `COc1ccc2c(c1)c(CC(=O)O)c(C)n2C(=O)c1ccc(Cl)cc1` [INDOMETHACIN] as the molecule, how does the inhibition at 10 µM [1] read?
**A.** 33.2%

**Q.** With `O=C(/C=C/c1ccc(O)c(O)c1)OC[C@H]1O[C@H]2OC[C@H](c3ccc(O)c(O)c3)O[C@@H]2[C@@H](O)[C@@H]1O` [PLANTASIOSIDE] as the molecule, how does the IC50 (HCT-8) read?
**A.** 3.4 µM

**Q.** Which IC50 (Liver microsomes) does the source give for `COc1cc(O[C@@H]2O[C@H](CO)[C@@H](O)[C@H](O)[C@H]2O)cc(OC)c1O[C@@H]1O[C@H](CO)[C@@H](O)[C@H](O)[C@H]1O` here?
**A.** > 10 µM

**Q.** What about the IC50 (HCT-8) of the same molecule?
**A.** > 5 µM

**Q.** And the IC50 (A2780)?
**A.** > 5 µM

**Q.** And the inhibition at 10 µM [1]?
**A.** 25.2%

**Q.** What about the IC50 [2] of the same molecule?
**A.** > 5 µM

**Q.** And the IC50 [3]?
**A.** > 5 µM

**Q.** What about the IC50 (A549) of the same molecule?
**A.** > 5 µM
